According to PubChem BioAssay AID504768 (Southern Research Specialized Biocontainment Screening …, 2011):

Assay: K1F phage lysis inhibition in UTI89, confirmation, capsule biogenesis inhibitor project, UTI89 strain, C7 control, set 4 (AID 504768)
Details: E. coli UTI89 K1F phage lysis inhibition, OD600; measured here: cytotoxicity CC50
How it was run: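 Assay system: E. coli UTI89 (K1) and kpsM mutant bacterial cultures / Benchmarks: phage-resistant kpsM mutant culture as control / Schedule: 1.25 h at 37 °C pre-phage, 3 h post-infection read / Repeats: four replicate wells per compound concentration / Reagent: K1F phage infection / Detection: absorbance at 600 nm (OD600) / Compound: 1% DMSO final in wells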

| SMILES | CC50 |
| --- | --- |
| O=C(Nc1nc2ccccc2s1)c1cccnc1 | 129 µM |
| O=C(Nc1nc2c(F)cc(F)cc2s1)c1cccnc1 | > 300 µM |
| O=C(Nc1nc2ccccc2s1)c1ccncc1 | 104 µM |
| O=C(Nc1nc2c(F)cccc2s1)c1ccccn1 | 2.56 µM |
| O=C(Nc1nc2ccc(F)cc2s1)c1ccccn1 | 3.32 µM |
| O=C(Nc1nc2c(F)cc(F)cc2s1)c1ccncc1 | 71.8 µM |
| Cc1cc(C)c2nc(NC(=O)c3ccccn3)sc2c1 | 6.19 µM |
| O=C(Nc1nc2c(F)cc(F)cc2s1)c1ccccc1 | 30.9 µM |
| O=C(Nc1nc2c(Cl)cc(Cl)cc2s1)c1ccccn1 | 3.55 µM |
